# Most compounds without a hit are left out; they make up all but 29% or so of the library.
# E coli WT exp: growth inhibitors of wild-type E. coli, primary screen, strain BW25113, expanded library, OD600; growth inhibition, % at 100 µM; OD600 absorbance; hit rate 0.15% among 98,000; AID 710, 2007;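 active = growth inhibition above about 50% at one test dose, limit read from the data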;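 also: growth measured after 20 h incubation at 37 °C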
# CYP2C9 inh: blockers of cytochrome P450 2C9 activity – biochemical, luminescence, ADME assay, primary screen; hit rate 20% among 96,000; inhibition, % at 5 µM; CYP2C9 Supersomes, luciferin-H conversion; P11712;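 active = blocking of liver enzyme CYP2C9 beyond about 50% at 5 µM, limit read from the data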
# Target sequence (P11712 whole entry, looked up): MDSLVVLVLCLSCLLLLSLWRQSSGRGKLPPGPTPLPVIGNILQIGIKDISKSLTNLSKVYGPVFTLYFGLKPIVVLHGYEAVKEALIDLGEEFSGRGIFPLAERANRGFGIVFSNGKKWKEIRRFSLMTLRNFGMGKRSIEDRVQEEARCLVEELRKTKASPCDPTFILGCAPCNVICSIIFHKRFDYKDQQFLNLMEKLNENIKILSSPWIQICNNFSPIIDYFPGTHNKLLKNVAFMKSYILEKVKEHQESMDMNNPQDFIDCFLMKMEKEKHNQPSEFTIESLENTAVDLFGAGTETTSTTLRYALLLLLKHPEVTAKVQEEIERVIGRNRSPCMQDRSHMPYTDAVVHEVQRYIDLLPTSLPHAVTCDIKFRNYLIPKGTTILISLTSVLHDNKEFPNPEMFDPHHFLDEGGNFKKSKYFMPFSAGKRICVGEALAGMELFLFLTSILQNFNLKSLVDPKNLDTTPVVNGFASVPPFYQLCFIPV
# CYP2C9 act: human CYP2C9 activators, primary screen, biochemical, luminescence. recombinant CYP2C9, luciferin-H conversion; stronger effect = higher value; factor 1 = untreated enzyme, 0 = blocked. activation factor at 5 µM. hit rate 1.4% among 96,000. AID 1024, 2008;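 active = activation factor of 2 or more for CYP2C9 at a 5 µM dose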;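 also: 0 = sulfaphenazole-blocked wells and 1 = vehicle-only wells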
# CYP2C19 inhib: blockers of cytochrome P450 2C19 activity – biochemical, luminescence, ADME assay, primary screen. AID 778, 2007. CYP2C19 Supersomes, luciferin-H EGE luminescence, 30 min. hit rate 21% among 96,000. P33261. inhibition, % at 5 µM;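 active = CYP2C19 inhibition above a set limit at 5 µM in the primary screen, cut at about 50% in these data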;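 also: plate controls were negative control wells for no effect and 2.5 mM tranylcypromine positive control for full effect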
# Ecoli tolC: growth inhibitors of E. coli tolC mutant, primary screen, strain BW25113 ΔtolC::kan, 384-well | hit rate 2.2% among 65,000 | AID 573, 2007 | growth inhibition, % at 10 µM (by protocol) | OD615;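 active = growth inhibition at or above a cutoff equal to the mean over every tested compound plus 3 SD, cut at about 60% in these data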;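 also: growth measured after 20 h incubation at 37 °C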
#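 Test system – E. coli BW25113 ΔtolC::kan, tolC deletion mutant strain · Detection – OD at 615 nm · Buffer or medium – LB with kanamycin 50 µg/mL · Times – 20 h compound exposure of bacteria at 37 °C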
# CYP2C19 activ: human CYP2C19 activators, primary screen, biochemical, luminescence; Cytochrome P450 2C19 (Homo sapiens), P33261; recombinant CYP2C19, luciferin-H EGE luminescence; stronger effect = higher value; 0 = fully inhibited enzyme, 1 = untreated enzyme; activation factor at 5 µM; 96,000 tested, under 10 active; AID 1025, 2008;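 active = activation factor of at least 2 at 5 µM in the primary screen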;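 also: 0 = wells with 2.5 mM tranylcypromine and 1 = vehicle-only wells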
# Active calls of the source: *; nt = not tested or not shown.
SMILES,E coli WT exp,CYP2C9 inh,CYP2C9 act,CYP2C19 inhib,Ecoli tolC,CYP2C19 activ
COc1cc(-c2nnc(Sc3ccc(C(F)(F)F)cc3[N+](=O)[O-])o2)cc(OC)c1OC,-3,20,0.8,39,nt,0.6
Cc1cc(Oc2ccccc2)nc2ccc(O)cc12,23,-85,1.9,80*,29,0.2
O=C(NCc1ccco1)C(c1ccco1)N(CCc1ccccc1)C(=O)Cn1nnc2ccccc21 (stereo not given),-4,-4,1,8,21,0.9
CCOC(=O)/C(=N/Nc1ccccc1)c1csc(Nc2ccccc2)n1,-7,44,0.6,7,nt,0.9
O=S(=O)(c1ccc2c(c1)OCCO2)N1CCC(n2nnc3cc(F)ccc32)CC1,-11,nt,nt,nt,14,nt
CCn1c(SCC(=O)N2CCOCC2)nc2sc3c(c2c1=O)CCCC3,-10,66*,0.3,38,6,0.6
NC(=O)/C(=N\OC(=O)c1ccco1)c1nc(-c2ccc(Br)cc2)cs1,-15,7,0.9,-2,nt,1
COc1ccc(CNC(=O)C(C)NC(=O)c2cc3ccccc3o2)cc1 (stereo not given),0,76*,0.2,23,-14,0.8
COc1ccccc1CN1CC(C(=O)NCc2cccnc2)CC1=O (stereo not given),2,1,1,8,-15,0.9
Cn1cccc1P(=O)(c1cccn1C)c1cccn1C,-4,-15,1.1,-8,-9,1.1
COc1ccc(-n2cnnc2SCc2cnc(-c3ccccc3)s2)cc1,7,25,0.8,66*,16,0.3
Cc1nc2ccccc2n1CCc1nc2c3ccccc3nc(SCC#N)n2n1,0,1,1,17,nt,0.8
Cc1[nH]c2ccccc2c(=O)c1CN(C)Cc1ccccc1,1,12,0.9,0,-2,1
O=C(CSc1nnc(-c2cc(-c3cccs3)nc3ccccc23)o1)NC1CCCCC1,-7,50*,0.5,8,nt,0.9
CCc1ccc(C(C)NC(=O)C2(C)CC2(Br)Br)cc1 (stereo not given),5,71*,0.3,90*,nt,0.1
N#Cc1cc2c(nc1SCc1ccccc1)CCCCC2,0,16,0.8,14,nt,0.9
CCCC(=O)Nc1ccc(C(=O)N2CCCC2)cc1,-4,0,1,-4,-2,1
CSc1nnc(Cn2c(=O)sc3ccccc32)n1-c1ccccc1C,-5,nt,nt,nt,11,nt
COc1cccc(-c2csc3nnc(SCC(=O)NCc4cccs4)n23)c1,2,40,0.6,59*,-14,0.4
COc1cc(OC)cc(C(=O)N2c3ccc(F)cc3CCC2C)c1 (stereo not given),7,20,0.8,54*,15,0.5
N#Cc1cc2c(nc1SCc1cccnc1)CCCCC2,-2,50,0.5,80*,51,0.2
Nc1ccc2nc(CN3CCOCC3)[nH]c2c1,4,9,0.9,2,nt,1
O=C(COc1ncnc2ccccc12)NCCC1=CCCCC1,-2,27,0.7,54*,15,0.5
O=C(CNC(=O)c1ccco1)Nc1cc(Cl)ccc1N1CCOCC1,-13,73*,0.3,38,-4,0.6
CC1(C)CC(=O)CC(=Nc2ccc3[nH]c(=O)[nH]c3c2)C1,4,3,1,1,-14,1
O=C(NC1CCCC1)c1cccc(S(=O)(=O)N2CCCCC2)c1,-1,24,0.8,8,2,0.9
CC(C)Cn1c(-c2nn(C)cc2Cl)n[nH]c1=S,-7,0,1,57*,nt,0.4
CCOc1cc(C(=O)Nc2cccc3ncccc23)cc(OCC)c1OCC,4,16,0.8,11,nt,0.9
Cc1ccc(C(=O)CSc2nc(C)cc(=O)[nH]2)cc1,-1,32,0.7,12,nt,0.9
CCCC(=O)Nc1nnc(SCC(=O)NCc2cccs2)s1,-3,3,1,17,nt,0.8
